Screening results deposited in PubChem BioAssay by several laboratories.
procasp7 counter: counter-screen: procaspase-7 (human) activation. 0.093% of 330,000 active. activation, % at 8.5 µM. recombinant procaspase-7, Ac-DEVD-pNA absorbance 405 nm; D23A/D198A/D206A triple mutant, cannot self-cleave; scale: DMSO 0, 5 µM enzyme 100;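 active = percent activation above the screen-wide mean plus 3 SD, cut at about 25% in these data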
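Assay system: Uncleavable procaspase-7 mutant enzyme | Input: 2 µM procaspase-7 mutant as dispensed | Timing: 1 h compound preincubation, 2 h substrate cleavage, 25 °C | Repeats: One well per compound | Control set: DMSO wells as 0%, DMSO with 5 µM added PC-7 as 100% | Technique: Epi-absorbance of released pNA at 405 nm, two timepoints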
PHOSPHO1 block: inhibitors of human PHOSPHO1 phosphatase | recombinant PHOSPHO1, absorbance phosphatase assay | Q8TCT1 | inhibition, % at 13.3 µM | 1.1% of 290,000 active | AID 1565; in the data active = inhibition above about 60%
procasp3 activ: activators of human procaspase-3. P42574. recombinant procaspase-3 D3A, Ac-DEVD-pNA absorbance 405 nm. activation, % at 8.5 µM. 0.11% of 330,000 active;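 active = activation above the mean of all tested compounds plus 3 SD, cut at about 21% in these data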;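 also: 0% = DMSO alone and 100% = DMSO wells spiked with extra 5 µM PC-3 D3A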
Target sequence (P42574 whole entry D9A/D28A/D175A): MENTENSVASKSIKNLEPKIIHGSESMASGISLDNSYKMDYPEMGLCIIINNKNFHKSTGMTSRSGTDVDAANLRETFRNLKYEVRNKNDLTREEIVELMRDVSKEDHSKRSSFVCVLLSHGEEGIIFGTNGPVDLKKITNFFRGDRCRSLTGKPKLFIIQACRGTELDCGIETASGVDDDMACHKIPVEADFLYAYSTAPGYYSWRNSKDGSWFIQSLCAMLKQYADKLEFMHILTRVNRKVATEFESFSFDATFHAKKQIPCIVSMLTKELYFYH
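Assay system – Procaspase-3 D3A mutant · Benchmarks – DMSO low control, extra-enzyme high control · Technique – 405 nm absorbance of p-nitroaniline, reads at 0 and 120 min · Doses – 8.5 µM nominal · Measure – % activation between DMSO and enzyme-spiked controls · Also added – Ac-DEVD-pNA chromogenic peptide substrate · Schedule – 1 h compound preincubation, 2 h substrate hydrolysis at 25 °C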
IDE cell activ: IDE (human) activation, cell-based | activation, % at 5.96 µM | P14735 | 0.073% of 340,000 active | HEK cells, FAbeta-B cleavage, fluorescence polarization; 0% vehicle, 100% cell-free pure enzyme wells;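 active = activation above the mean of all tested compounds plus 3 SD, set per screening campaign, cut at about 17% in these data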
UBC13 inh: human UBC13 polyubiquitination inhibition; P61088; UBC13 polyubiquitin chain formation, TR-FRET; inhibition, % at 20 µM; 0.47% of 330,000 active; in the data active = inhibition above about 45%, passing the limit was not always enough
Target sequence (P61088 whole entry, looked up): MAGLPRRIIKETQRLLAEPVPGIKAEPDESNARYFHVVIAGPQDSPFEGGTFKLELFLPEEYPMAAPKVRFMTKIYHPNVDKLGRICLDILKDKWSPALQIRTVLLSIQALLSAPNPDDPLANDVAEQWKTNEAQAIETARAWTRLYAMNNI
IDE inh: inhibits human insulin-degrading enzyme in HEK cells. FAbetaB cleavage, fluorescence polarization. inhibition, % at 5.59 µM. 0.41% of 320,000 active;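 active = percent inhibition above the average of all tested compounds plus 3 SD, set per screening campaign, cut at about 16% in these data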;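 also: IDE supplied by intact live HEK cells; FP after avidin binding of uncleaved biotin substrate so inhibition keeps polarization high; 0% = DMSO wells and 100% = 60 µM reference IDE inhibitor Ii1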
IDE inh confirm: confirmation of human insulin-degrading enzyme inhibitors in cells. shares compounds with IDE inh. HEK cells, FAbetaB cleavage, fluorescence polarization. inhibition, % at 5.59 µM. 51% of 1,200 active;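 active = mean inhibition across triplicate wells above the cutoff set by the earlier primary insulin-degrading enzyme screen, cut at about 16% in these data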;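 also: 0% = DMSO wells and 100% = 60 µM reference IDE inhibitor Ii1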
HEK293 tox: counter-screen for IDE inhibitors: cytotoxicity in HEK cells. shares compounds with IDE inh. HEK293 cytotoxicity, ATP luminescence. inhibition, % at 5.59 µM. 28% of 1,200 active; in the data active = inhibition above about 22%;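 also: 0% = vehicle wells and 100% = reference cytotoxic drug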
An asterisk follows results filed as active; i = inactive; nt = no result shown. An excerpt weighted towards active compounds, which were near 1.9% of everything screened.

SMILES	procasp7 counter	PHOSPHO1 block	procasp3 activ	IDE cell activ	UBC13 inh	IDE inh	IDE inh confirm	HEK293 tox
C=CCn1c(SCC(=O)N2CCOCC2)nc2sc(CC)cc2c1=O	-5	nt	-6	-7	9	7	nt	nt
COc1cc([C@H]2OC[C@H]3[C@@H]2CO[C@@H]3c2ccc(O[C@H]3O[C@H](CO)[C@@H](O)[C@H](O)[C@H]3O)c(OC)c2)ccc1O[C@@H]1O[C@H](CO)[C@@H](O)[C@H](O)[C@H]1O	5	nt	2	5	-5	3	nt	nt
Cc1ccsc1C(=O)OCC(=O)N(Cc1ccccc1)C(C)C	7	nt	-5	2	-3	16*	3	12
Cn1c(SCC(=O)Nc2ccc3nc(SCC(=O)N4CCCC4)sc3c2)nnc1-c1ccccc1	-1	42	1	nt	-10	21*	14	10
CC(=O)c1ccsc1-c1c(C)cc2oc(=O)cc(-c3ccccc3)c2c1C	5	nt	4	-2	nt	nt	nt	nt
CNC(=S)Nc1ccc(N2CCCC2)c(S(=O)(=O)Nc2ccc(OC)cc2)c1	-13	nt	-4	7	-2	7	nt	nt
O=C(Nc1nnc(C2=COCCO2)o1)c1ccc([N+](=O)[O-])cc1	-4	48	8	0	-18	6	nt	nt
COC(=O)c1cccc(-n2sc3ccccc3c2=O)c1	-26	nt	-25	-23	0	68*	37*	45*
CCOC(=O)c1cc(-c2ccc(C#N)cc2)nc2c1c(C)nn2CCC#N	-5	-11	-4	3	22	3	nt	nt
COc1ccccc1NC(=O)COc1ccc(C(=O)NCC2CCCO2)cc1OC (stereo unspecified)	1	nt	4	1	30	3	nt	nt
COc1ccc(NC(=O)c2sc3nc(-c4cccnc4)ccc3c2N)cc1	-4	3	-20	-10	-6	10	nt	nt
Cc1ccc(N2CC(C(=O)N3CCC(C(=O)Nc4cccc(Br)c4)CC3)CC2=O)cc1 (stereo unspecified)	-3	19	13	-4	6	4	nt	nt
Cc1cccc(C(=O)NCC(c2ccc(F)cc2)N2CCOCC2)c1 (stereo unspecified)	-5	32	1	6	-6	16*	7	7
C[C@H](CO)N1C[C@H](C)[C@@H](CN(C)Cc2ccc(Oc3ccccc3)cc2)Oc2c(NC(=O)c3ccncc3)cccc2C1=O	1	nt	-4	-14	6	24*	7	24*
CCOC(=O)c1c(NC(=O)COc2ccccc2)sc2c1CC(C)(C)NC2(C)C	16	17	4	-3	40	4	nt	nt
CCN(CC)c1ccc2cc(-c3nnc(-c4ccccc4)o3)c(=O)oc2c1	1	-3	-7	-64	9	36*	83*	6
COc1cc(NC(=O)c2cc(S(=O)(=O)N3CCCCC3)ccc2N2CCOCC2)cc(OC)c1	9	nt	12	5	6	-3	nt	nt
Clc1ccc(/C=C/c2ncc[nH]2)c(Cl)c1	-2	nt	10	-18	3	18*	8	19
CCN1/C(=C/c2cc[n+](CCCS(=O)(=O)[O-])c3ccccc23)Sc2ccccc21	-12	-2	-10	-8	-164	26*	28*	10
CC(=O)O[C@@H]1C[C@H]2C(C)(C)C(=O)C=C[C@]2(C)[C@H]2CC[C@@]3(C)[C@H](c4ccoc4)OC(=O)[C@H]4O[C@]43[C@@]21C	-5	4	6	-41	-2	18*	7	58*
CC(=O)c1sc(N/N=C\c2c(O)ccc3ccccc23)nc1C	-17	nt	-7	-13	-30	23*	39*	38*
CC1(NC(=O)/C=C/c2nc3ccccc3s2)CCS(=O)(=O)C1 (stereo unspecified)	-7	nt	-4	4	-24	-2	nt	nt
CCc1cc2c(NCC3CCCO3)ncnc2s1 (stereo unspecified)	0	-2	5	5	4	1	nt	nt
Cc1ccc2nc(N3CCN(Cc4nnnn4Cc4ccccc4)CC3)c(C#N)cc2c1	-10	6	-8	-8	19	21*	0	11
CC(C)CC(=O)NC(c1cccs1)c1ccc2cccnc2c1O (stereo unspecified)	-2	-8	2	-2	-18	17*	8	106*
SMILES	procasp7 counter	PHOSPHO1 block	procasp3 activ	IDE cell activ	UBC13 inh	IDE inh	IDE inh confirm	HEK293 tox
N#C/C(=C\c1ccc(N2CCOCC2)o1)c1nc2ccccc2[nH]1	-5	16	-9	-151	i	20*	26*	29*
COc1cc(C(=O)OCc2cccc(OC)c2OC)ccc1OCC(=O)N1CCOCC1	-2	nt	4	1	4	-4	nt	nt
Cc1ccc(NC(=O)NNC(=O)C2CC(c3cccnc3)=NO2)cc1 (stereo unspecified)	-13	26	9	-1	-4	6	nt	nt
COc1cc(OC)cc(C(=O)Nc2cccc(NC(=O)c3cc(OC)cc(OC)c3)n2)c1	-1	nt	-4	-4	4	17*	4	17
CC(=O)N(c1ccc2oc(=O)sc2c1)S(=O)(=O)c1ccccc1	-23	53	-21	-14	2	23*	11	7
CCC(=O)NC(c1ccco1)c1cc(Cl)c2ccccc2c1O (stereo unspecified)	1	nt	1	-9	35	16*	9	12
S=c1[nH]nc(-c2ccco2)n1-c1ccccc1Cl	1	-75	0	7	-5	3	nt	nt
O=C(Nc1cccc(S(=O)(=O)N2CCCCC2)c1)C1CC(=O)N(c2ccc3c(c2)OCCO3)C1 (stereo unspecified)	-1	28	0	1	10	2	nt	nt
CCCCC(=O)NC(c1ccc(Cl)cc1)c1ccc2cccnc2c1O (stereo unspecified)	-7	nt	-1	-6	-7	19*	4	99*
O/N=C(\c1ccccc1)C(O)c1ccccc1 (stereo unspecified)	19	42	10	5	6	-2	nt	nt
CCOC(=O)/C(=C/C=C1\Sc2ccccc2N1CC)C(C)=O	-20	-1	-19	-146	-316	101*	143*	20
Cc1ccc2c(c1)c1ncnc(N3CCOCC3)c1n2C	2	24	-9	-24	15	17*	12	10
O=C1CCCN1CCCN=c1c([N+](=O)[O-])nn(-c2ccc(Cl)cc2)n1O	nt	-4	nt	5	nt	nt	nt	nt
Cc1ccc2[nH]c3c(NCCN4CCOCC4)ncnc3c2c1	nt	20	nt	-4	5	nt	nt	nt
O=C(C[C@@H]1C/C=C\CC[C@H](Cc2ccc(F)cc2)C(=O)OC[C@@H](Cc2ccccc2)NC1=O)NCCO	0	nt	3	-2	16	0	nt	nt
Cc1ccc(Sc2c([N+](=O)[O-])ncn2C)cc1	9	-12	-4	6	4	3	nt	nt
